Data set [1] deals with T1, Phosphatidylinositol 4,5-bisphosphate 3-kinase catalytic subunit delta isoform (Homo sapiens, UniProt O00329).
T1 sequence (O00329 whole entry): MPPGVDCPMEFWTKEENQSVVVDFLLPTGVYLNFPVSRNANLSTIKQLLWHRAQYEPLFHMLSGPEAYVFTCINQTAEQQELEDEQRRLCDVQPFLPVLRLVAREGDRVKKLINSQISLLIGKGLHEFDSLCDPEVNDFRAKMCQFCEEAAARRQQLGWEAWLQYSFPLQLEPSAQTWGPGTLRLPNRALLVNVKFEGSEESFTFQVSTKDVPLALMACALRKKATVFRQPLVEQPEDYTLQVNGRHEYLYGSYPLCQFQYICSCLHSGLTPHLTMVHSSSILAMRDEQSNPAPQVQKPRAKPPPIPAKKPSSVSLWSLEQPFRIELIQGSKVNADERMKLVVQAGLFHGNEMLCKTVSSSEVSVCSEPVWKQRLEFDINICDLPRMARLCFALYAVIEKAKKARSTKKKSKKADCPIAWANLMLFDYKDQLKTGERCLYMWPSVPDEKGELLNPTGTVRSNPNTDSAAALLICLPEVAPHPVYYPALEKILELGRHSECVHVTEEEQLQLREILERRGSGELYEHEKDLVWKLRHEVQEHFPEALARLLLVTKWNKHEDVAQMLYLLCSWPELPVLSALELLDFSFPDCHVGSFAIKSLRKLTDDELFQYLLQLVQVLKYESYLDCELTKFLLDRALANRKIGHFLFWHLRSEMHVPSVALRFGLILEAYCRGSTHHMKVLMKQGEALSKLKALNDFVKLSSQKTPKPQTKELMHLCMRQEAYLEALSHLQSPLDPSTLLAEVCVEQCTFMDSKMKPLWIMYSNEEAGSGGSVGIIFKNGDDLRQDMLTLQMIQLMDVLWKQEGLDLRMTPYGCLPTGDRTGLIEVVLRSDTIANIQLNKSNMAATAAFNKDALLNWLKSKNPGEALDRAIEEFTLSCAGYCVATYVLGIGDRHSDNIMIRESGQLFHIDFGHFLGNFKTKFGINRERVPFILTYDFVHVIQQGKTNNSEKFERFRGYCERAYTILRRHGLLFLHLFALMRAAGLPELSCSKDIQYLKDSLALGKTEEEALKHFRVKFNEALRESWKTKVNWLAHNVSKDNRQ
Nature of the data set: Binding affinity to human wild-type partial length PI3Kdelta (R108 to Q1044 residues) expressed in mammalian expression system by kinome scan assay. The method, boiled down:
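DNA-tagged kinases competed against immobilized ligand with an 11-point 3-fold serial dilution starting from 30 μM. Kinase bound measured by qPCR of the DNA tags. Kd from standard dose–response curves with the Hill equation (Hill slope −1); mean of duplicate experiments.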

A further data set addresses T2, CYP1A2 (Homo sapiens, UniProt P05177).
T2 sequence (P05177 whole entry): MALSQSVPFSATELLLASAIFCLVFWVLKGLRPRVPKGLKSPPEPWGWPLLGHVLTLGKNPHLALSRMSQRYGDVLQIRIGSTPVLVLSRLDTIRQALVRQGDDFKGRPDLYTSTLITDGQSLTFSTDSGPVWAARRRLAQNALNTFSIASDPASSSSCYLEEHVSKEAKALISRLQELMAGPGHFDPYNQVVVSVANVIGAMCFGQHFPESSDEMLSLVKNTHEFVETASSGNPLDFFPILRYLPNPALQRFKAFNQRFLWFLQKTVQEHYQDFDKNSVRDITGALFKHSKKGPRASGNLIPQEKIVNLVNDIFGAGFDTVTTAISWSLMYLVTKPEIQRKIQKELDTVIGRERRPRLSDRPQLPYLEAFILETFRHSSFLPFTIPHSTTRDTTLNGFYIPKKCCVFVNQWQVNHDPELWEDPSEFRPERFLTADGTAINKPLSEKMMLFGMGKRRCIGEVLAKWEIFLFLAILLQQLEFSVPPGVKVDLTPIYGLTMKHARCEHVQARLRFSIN
As to the kind of experiment: Substrate activity at recombinant human CYP1A2 expressed in baculovirus infected insect cells assessed as parent compound remaining at 1 uM incubated for 60 mins in absence of NADP+-regenerating system by LC-MS analysis. Type of data set: ADME. To be noted: read-out: Stability. A digest of the protocol:
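Baculovirus/insect-cell Supersomes, each expressing a single human CYP, at 25 pmol/mL. Compound at 1 μM (0.25% DMSO), 37 °C, 60 min. Reactions run with a NADP+-regenerating cofactor mix or, as negative control, without cofactors and glucose-6-phosphate dehydrogenase. Stopped with ACN containing internal standard. Duplicates; % remaining from absolute amounts.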

For data set [2], the target named is Phosphatidylinositol 4-kinase beta (Homo sapiens, UniProt Q9UBF8). As to the kind of experiment: Binding affinity to wild-type human full-length PI4Kbeta (M1 to M828 residues) expressed in mammalian expression system by kinome scan assay. The method, boiled down:
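Competition binding: compound competes with an immobilized ligand for a DNA-tagged kinase. The 11-point, 3-fold serial dilution starts at 30 μM. Bound kinase is quantified by qPCR of the DNA tag. Kd is fitted to a standard dose–response curve using the Hill equation with slope fixed at −1, and reported as the mean of duplicate experiments.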

In data set [3] the target is Serine/threonine-protein kinase mTOR (Homo sapiens, UniProt P42345). Nature of the data set: Inhibition of alexa fluor 647-labeled kinase tracer 314 binding to recombinant human N-terminal GST-fused mTOR (1360 to 2549 residues) expressed in baculovirus expression system by TR-FRET assay. A digest of the protocol: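 LanthaScreen TR-FRET tracer displacement. GST-fused truncated mTOR (aa 1360–2549) detected with Eu-anti-GST antibody (2 nM). […] Buffer: 50 mM HEPES, 5 mM MgCl2, 1 mM EGTA, 0.01% Pluronic F-127. Ki derived from displacement.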
(In general: Time-resolved FRET reads energy transfer from a long-lived donor to a nearby acceptor.)

The target of the next data set is mTORC2 (Homo sapiens, UniProt P42345). As to the kind of experiment: Inhibition of mTORC2 in human A2058 cells assessed as reduction in PKB phosphorylation at S473 residues incubated for 1 hr by Western blot analysis. Type of data set: cell-based. The method, boiled down:
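In-cell Western assay. A2058 cells (2 × 10^4/well) grown 24 h at 37 °C, 5% CO2, then exposed 1 h to inhibitor or DMSO. Cells fixed in 4% PFA, blocked, and stained for the phospho-protein with α-tubulin as internal standard; infrared fluorescence read-out. Signals normalized to tubulin and to DMSO controls to derive IC50.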
In general terms: In western blotting, separated proteins are transferred to a membrane and probed.

The species named for the next data set is Homo sapiens. As to the kind of experiment: Selectivity ratio of Ki for inhibition of alexa fluor 647-labeled kinase tracer 314 binding to recombinant human full-length N-terminal His6-tagged p110alpha/p85alpha expressed in baculovirus expression system to Ki for inhibition of alexa fluor 647-labeled kinase tracer 314 binding to recombinant human N-terminal GST-fused mTOR (1360 to 2549 residues) expressed in baculovirus expression system. The method, boiled down:
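Ratio of Ki values from the TR-FRET tracer 314 displacement assays. p110α: His6-tagged enzyme, biotin anti-His antibody and Eu-streptavidin (2 nM each), tracer at 20 nM, buffer 50 mM HEPES pH 7.5, 10 mM MgCl2, 1 mM EGTA, 0.01% Brij-35. mTOR: GST-mTOR 1360–2549, Eu-anti-GST, tracer 10 nM, HEPES/5 mM MgCl2/EGTA/Pluronic buffer.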

These results are taken from ChEMBL document CHEMBL4321805, “A Conformational Restriction Strategy for the Identification of a Highly Selective Pyrimido-pyrrolo-oxazine mTOR Inhibitor” (J Med Chem, 2019).

Chain of Phosphatidylinositol 4-kinase beta (Q9UBF8 whole entry, the tested form may be a part): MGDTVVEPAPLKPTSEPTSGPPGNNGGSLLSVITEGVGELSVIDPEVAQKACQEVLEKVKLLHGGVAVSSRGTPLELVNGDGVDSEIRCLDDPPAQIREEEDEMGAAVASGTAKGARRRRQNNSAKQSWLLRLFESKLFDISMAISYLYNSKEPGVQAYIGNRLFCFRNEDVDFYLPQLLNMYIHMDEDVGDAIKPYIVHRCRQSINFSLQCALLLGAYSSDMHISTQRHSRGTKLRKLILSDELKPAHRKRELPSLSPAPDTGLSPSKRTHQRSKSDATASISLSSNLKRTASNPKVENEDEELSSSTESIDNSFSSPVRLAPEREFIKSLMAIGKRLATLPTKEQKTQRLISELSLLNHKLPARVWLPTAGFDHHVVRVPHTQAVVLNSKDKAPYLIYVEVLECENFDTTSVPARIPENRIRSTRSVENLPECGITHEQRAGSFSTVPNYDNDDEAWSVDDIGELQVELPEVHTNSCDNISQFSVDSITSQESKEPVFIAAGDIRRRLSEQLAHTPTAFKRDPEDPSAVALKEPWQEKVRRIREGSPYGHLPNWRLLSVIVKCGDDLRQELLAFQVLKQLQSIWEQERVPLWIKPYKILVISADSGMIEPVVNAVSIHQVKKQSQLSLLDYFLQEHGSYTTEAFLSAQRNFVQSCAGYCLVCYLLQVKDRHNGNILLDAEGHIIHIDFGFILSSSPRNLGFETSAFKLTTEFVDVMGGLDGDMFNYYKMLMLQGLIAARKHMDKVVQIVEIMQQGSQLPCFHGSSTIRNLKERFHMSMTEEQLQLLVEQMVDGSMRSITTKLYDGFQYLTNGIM

As for `C[C@@H]1COCCN1c1nc(-c2ccc(N)nc2)nc2c1C[C@@H]1COCCN21`, the Kd in data set [1] was 6.2 µM; in data set [2] it was greater than 30 µM. The remaining at 1 h, 1 µM at CYP1A2 worked out at 94%. The Ki in data set [3] was 13 nM. Besides, the IC50 on mTORC2 was 133 nM. Besides, the Ratio Ki in the data set listed under Homo sapiens came to 165.
On to `C[C@@H]1COCCN1c1nc(-c2cnc(N)cn2)nc2c1C[C@@H]1COCCN21`, for which the Kd was 12 µM in data set [1] and greater than 30 µM in data set [2]. In addition, on CYP1A2, the remaining at 1 h, 1 µM came to 91%. In data set [3], the Ki was 8 nM. Moreover, the IC50 at mTORC2 was 94 nM. Further, the Ratio Ki in the data set listed under Homo sapiens amounted to 212.
As to `C[C@@H]1COCCN1c1nc(-c2cnc(N)nc2)nc2c1C[C@@H]1COCCN21`, the figures for the Kd in data set [1] and in data set [2] were 1.9 µM and greater than 30 µM, respectively. Besides, the remaining at 1 h, 1 µM at CYP1A2 stood at 91%. In addition, in data set [3], the Ki worked out at 2.5 nM. For the same compound, the IC50 on mTORC2 stood at 77 nM. The Ratio Ki in the data set filed under Homo sapiens was determined as 214.

The Kd is a measure of binding affinity in units of concentration. As a reminder, the Ki is the dissociation constant of the complex between target and ligand, obtained from inhibition or displacement. For orientation: IC50 means the point on the concentration scale where inhibition reaches its midpoint.
